Reference: PubChem BioAssay
Results filed as inconclusive are left out.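 Rule for the calls, unless noted: active = viability increase at or above a cutoff of the median across tested compounds plus 3 SD (cut at about 8.5% in these data, passing the limit was not always enough); inconclusive = some gains above the cutoff, reason not given; inactive = the rest.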

Experiments:
[1] = S. cerevisiae growth inhibition in permissive medium (OD615), pilot counter-assay for S. cerevisiae lifespan shortening project, permissive growth control (AID 705;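 active = growth inhibition above 25% in both replicates, a cutoff set 3 SD above the mean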); conditions: OD615, 24 h, at 10 µM, hits give high values
Method in brief: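 Material: engineered DeaD yeast; compound dosing: one dose 10 µM, DMSO 0.25% final; measure: yeast growth inhibition indicated by reduced 24 h OD615; detection: OD615 turbidity read; incubation: cells pre-grown 4 h, then 24 h compound exposure, 30 °C humidified; medium: permissive synthetic complete medium with raffinose and galactose carbon sources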

[2] = S. cerevisiae growth inhibition in restrictive medium, OD615, pilot screen, restrictive growth control, yeast lifespan reduction project (AID 706;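 active = growth inhibition above a set limit, 3 SD over mean compound inhibition, in both replicates, cut at about 43% in these data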;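 note: modified DeaD lifespan yeast strain shifted to restrictive glucose medium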); conditions: OD615, 48 h, at 10 µM, hits give high values
Method in brief: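 material = engineered S. cerevisiae DeaD strain | medium = glucose-based CSMM-D restrictive medium | times = 4 h pre-incubation, 48 h exposure at 30 °C | technique = OD615 absorbance reading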

[3] = doxorubicin toxicity protection in MRP-1 cells – H69AR cells, CellTiter-Glo, duplicate, MRP-1 activator project, pilot screen (AID 807); conditions: H69AR viability with doxorubicin, CellTiter-Glo luminescence; at 10 µM; hits give high values;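 note: compound pretreatment 18-22 h then 72 h combined with doxorubicin; 0% = doxorubicin alone and 100% = vehicle without doxorubicin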
[4] = viability of HCT116 without oncogenic beta-catenin – human colon tumor cells, pilot screen (AID 823;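 active = cell viability at or below a set limit in both duplicate runs, the limit being the all-compound median minus 4 SD, cut at about 23% in these data, passing the limit was not always enough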;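 note: 0% = wells killed by 20 µM Hyamine and 100% = untreated DMSO cell wells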); conditions: HCT116 beta-catenin knockout viability, CellTiter-Glo, 60 h; at 10 µM; hits give low values
[5] = viability of PTEN-null HCT116 cells – cell-based, HCT116 clonal line, CellTiter-Glo, pilot screen (AID 824;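 active = viability at or below 27.92% in each of two runs, the all-compound median minus 4 SD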;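 note: 0% = 20 µM Hyamine control and 100% = vehicle cell control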); conditions: HCT116 PTEN-deleted viability, 60 h, at 10 µM, hits give low values
[6] = RAM pathway blockade in budding yeast – dse1pr::URA3 reporter, 5-FOA selection, pilot screen (AID 869;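 active = inhibition over a set limit, the all-compound mean plus 3 SD, in both replicate runs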;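 note: 0% = DMSO wells with no growth and 100% = 10 µM 1-NA-PP1 with full growth; RAM network block rescues cells from 5-FOA so hits raise OD615 growth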); conditions: S. cerevisiae dse1pr::URA3 5-FOA growth, OD615, 2 d; at 10 µM; hits give high values; strain carries analog-sensitive mutant Cbk1 kinase
[7] = RAM signaling pathway blockade in yeast – S. cerevisiae, Pdr1DBD-CYC8 efflux-inhibited sensitized strain, primary screen (AID 1298;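 active = RAM network inhibition above 8.4% in each of two replicates, 3 SD over the compound average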;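 note: 0% = DMSO untreated cells without growth and 100% = 10 µM 1-NA-PP1 full growth; higher means more yeast growth rescued from 5-FOA killing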); conditions: S. cerevisiae cbk1-as DSE1-URA3 strain, 5-FOA growth OD615, 2 d; at 50 µM; hits give high values

COc1ccc(Cc2nc(-c3ccc(-n4cccc4)cc3)no2)cc1
inactive: growth inhibition [1] 0.23% | growth inhibition [2] -11.5% | viability increase [3] 3.66% | viability [4] 98.3% | viability [5] 88% | inhibition [6] 3.82% | RAM network inhibition [7] 3.16%

COc1ccccc1-c1c(C)nn2c(NCCN3CCCC3)cc(C)nc12
inactive: growth inhibition [1] -3.48% | growth inhibition [2] 0.235% | viability increase [3] -1.54% | viability [4] 87.1% | viability [5] 92.6% | inhibition [6] 0.815% | RAM network inhibition [7] 2.33%

COc1cccc(C2C(C(=O)c3ccco3)=C(O)C(=O)N2CCCN2CCOCC2)c1OC (stereo not drawn)
inactive: growth inhibition [1] -8.82% | growth inhibition [2] -0.75% | viability increase [3] -3.37% | viability [4] 102% | viability [5] 93.5% | inhibition [6] 1.02% | RAM network inhibition [7] 6.98%

COc1ccc(OCC(=O)NC2CC(C)(C)NC(C)(C)C2)cc1
inactive: growth inhibition [1] 4.15% | growth inhibition [2] 2.14% | viability increase [3] 1.31% | viability [4] 103% | viability [5] 105% | inhibition [6] -0.405% | RAM network inhibition [7] 3.43%

COc1ccc(N2CSC3=C(C#N)C(c4cc(OC)c(OC)cc4OC)CC(=O)N3C2)c(OC)c1 (stereo not drawn)
inactive: growth inhibition [1] -2.5% | growth inhibition [2] 31.1% | viability increase [3] -5.15% | viability [4] 71.6% | viability [5] 76.7% | inhibition [6] 1.16% | RAM network inhibition [7] 2.63%

Cn1c(=O)oc2cc(S(=O)(=O)N3CCC(C(=O)NCc4cccs4)CC3)ccc21
inactive: growth inhibition [1] -3.54% | growth inhibition [2] 4.04% | viability increase [3] -0.3% | viability [4] 95.1% | viability [5] 90.2% | inhibition [6] 0.335% | RAM network inhibition [7] 1.5%

CCn1c(=O)c2cc(C(=O)N3CCCC3)sc2c2ccccc21
inactive: growth inhibition [1] -4.95% | growth inhibition [2] 13% | viability increase [3] -1.55% | viability [4] 111% | viability [5] 96.8% | inhibition [6] 1.59% | RAM network inhibition [7] 2.1%

O=C(NCc1cccs1)C1CCCN(S(=O)(=O)c2cccc3cccnc23)C1 (stereo not drawn)
inactive: growth inhibition [1] 8.41% | growth inhibition [2] 2.37% | viability increase [3] -1.59% | viability [4] 94.8% | viability [5] 90.4% | inhibition [6] 1.41% | RAM network inhibition [7] 2.64%

CC(C)C(NC(=O)C12CC3CC(CC(C3)C1)C2)C(=O)NC1=NCCS1 (stereo not drawn)
inactive: growth inhibition [1] -6.21% | growth inhibition [2] 7.3% | viability increase [3] -3.97% | viability [4] 88% | viability [5] 89.2% | inhibition [6] 2.41% | RAM network inhibition [7] 4.34%

N#CC1=C2SCN(Cc3ccco3)CN2C(=O)CC1c1c(F)cccc1Cl (stereo not drawn)
inactive: growth inhibition [1] -2.04% | growth inhibition [2] 20.3% | viability increase [3] -4.91% | viability [4] 88% | viability [5] 88.1% | inhibition [6] 1.95% | RAM network inhibition [7] 4.76%

CN(C)c1ccc(NC(=O)Cn2c(=O)n(Cc3ccccc3)c(=O)c3ccccc32)cc1
inactive: growth inhibition [1] -0.65% | growth inhibition [2] 1.48% | viability increase [3] 3% | viability [4] 83.2% | viability [5] 88.3% | inhibition [6] 0.52% | RAM network inhibition [7] 8.96%

COc1cccc(CNC(=O)C2CCN(S(=O)(=O)c3cccc4cccnc34)CC2)c1
inactive: growth inhibition [1] -10.5% | growth inhibition [2] -2.92% | viability increase [3] -1.45% | viability [4] 100% | viability [5] 97.5% | inhibition [6] 2.88% | RAM network inhibition [7] 3.03%

Cc1csc(NC(=O)CSc2nnc(Cn3c(=O)sc4ccccc43)n2-c2ccccc2)n1
inactive: growth inhibition [1] 0.38% | growth inhibition [2] 15.3% | viability increase [3] -1.37% | viability [4] 96% | viability [5] 96.8% | inhibition [6] 2.42% | RAM network inhibition [7] 6.99%

CCCCOc1ccc(NC(=O)C2CC=CCC2C(=O)O)cc1 (stereo not drawn)
inactive: growth inhibition [1] -5.44% | growth inhibition [2] -26.4% | viability increase [3] -2.19% | viability [4] 81.9% | viability [5] 79.5% | inhibition [6] 0.51% | RAM network inhibition [7] 0.37%

CCc1nc(SCC(=O)c2ccc(C)c(C)c2)n[nH]1
inactive: growth inhibition [1] -9.29% | growth inhibition [2] 4.11% | viability increase [3] 2.14% | viability [4] 102% | viability [5] 104% | inhibition [6] 0.56% | RAM network inhibition [7] 6.63%

O=C(O)c1cccc(NS(=O)(=O)c2cccc3cccnc23)c1
inactive: growth inhibition [1] -3.04% | growth inhibition [2] -3.79% | viability increase [3] 0.96% | viability [4] 103% | viability [5] 99.8% | inhibition [6] 0.655% | RAM network inhibition [7] 4.37%

CC1CCC(NC(=O)CC2Oc3ccccc3NC2=O)CC1 (stereo not drawn)
inactive: growth inhibition [1] 6.36% | growth inhibition [2] 2.4% | viability increase [3] -0.98% | viability [4] 98.8% | viability [5] 97.8% | inhibition [6] 2.69% | RAM network inhibition [7] 5.77%

C=CCn1c(C)nc2c(c1=O)c1nc3ccccc3nc1n2-c1ccc(C)cc1
inactive: growth inhibition [1] -4.19% | growth inhibition [2] -2.97% | viability increase [3] -1.62% | viability [4] 92.3% | viability [5] 82.2% | inhibition [6] 1.32% | RAM network inhibition [7] 4.86%

Cn1c(C(=O)N2CCN(c3ncccn3)CC2)cc2c(=O)n(C)c3ccccc3c21
inactive: growth inhibition [1] 6.33% | growth inhibition [2] 8.57% | viability increase [3] 2.83% | viability [4] 105% | viability [5] 97.2% | inhibition [6] 1.92% | RAM network inhibition [7] -0.01%

CSC1=NCCN1C(=O)c1cccs1
inactive: growth inhibition [1] -2.12% | growth inhibition [2] 11.1% | viability increase [3] 0.08% | viability [4] 99% | viability [5] 99.3% | inhibition [6] 1.11% | RAM network inhibition [7] 1.55%

COc1ccc(CN2CCN(C(=O)c3cccs3)CC2)cc1Br
inactive: growth inhibition [1] -11.5% | growth inhibition [2] -13.4% | viability increase [3] -1.27% | viability [4] 85.4% | viability [5] 87.9% | inhibition [6] 0.72% | RAM network inhibition [7] 2.53%

CC1CCN(CC(O)COc2cccc(F)c2)CC1 (stereo not drawn)
inactive: growth inhibition [1] -14.2% | growth inhibition [2] -6.4% | viability increase [3] -0.94% | viability [4] 96.7% | viability [5] 92.2% | inhibition [6] -0.65% | RAM network inhibition [7] 0.62%

COc1ccc(N(CC(=O)N2CCN(C)CC2)S(C)(=O)=O)cc1OC
inactive: growth inhibition [1] -12% | growth inhibition [2] -9.76% | viability increase [3] -0.37% | viability [4] 90.8% | viability [5] 97.5% | inhibition [6] 0.64% | RAM network inhibition [7] 6.2%

Cc1ccc(-c2noc(CSc3nnnn3-c3ccccc3)n2)cc1
inactive: growth inhibition [1] -16.9% | growth inhibition [2] 9.4% | viability increase [3] 2.8% | viability [4] 88.1% | viability [5] 97.8% | inhibition [6] 1.95% | RAM network inhibition [7] 7.44%
